Experimental data as given in paper PMC5551398 (Biochemistry, 2017).
Bridge positions count the residues as written; N and C are the ends. Primed or numbered codes have the meaning given here. Ends that are not written are not given here. Peptide text beside a SMILES is read from it. * marks the point of attachment. FITC = O=C1OC2(c3ccc(O)cc3Oc3cc(O)ccc32)c2ccc(NC(=S)*)cc21; Biotin = O=C1N[C@H]2[C@H](CS[C@H]2CCCCC(=O)*)N1; FITC′ = fluorescein isothiocyanate label; Ahx = NCCCCCC(=O)O

Legend:
MBP-CTR ECD = target: T1, MBP-CTR ECD (Homo sapiens, UniProt P30988); assay: Competition AlphaLISA peptide-binding assay
T1 sequence (P30988 36-151): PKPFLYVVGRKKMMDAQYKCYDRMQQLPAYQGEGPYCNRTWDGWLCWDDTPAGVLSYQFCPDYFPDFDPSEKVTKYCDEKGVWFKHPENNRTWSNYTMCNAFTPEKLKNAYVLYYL
Summary of the method: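 Binding by AlphaLISA competition. MBP-CTR ECD from transfected HEK293T cells (150 nM) was mixed with 150 nM biotinylated sCT and competitor peptide. Luminescence read at 680/615 nm. Three independent experiments, duplicate samples.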

[1] = target: T2, MBP-CTR ECD (hCTR.36-151) (Homo sapiens, UniProt P30988); assay: FP saturation peptide-binding assay, MBP-CTR ECD WT
T2 sequence (P30988 36-151): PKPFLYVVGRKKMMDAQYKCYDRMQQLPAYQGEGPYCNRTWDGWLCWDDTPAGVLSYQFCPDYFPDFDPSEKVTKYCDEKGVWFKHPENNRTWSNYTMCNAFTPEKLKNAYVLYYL
Summary of the method: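 MBP-CTR ECD was produced in HEK293S GnTI− cells and left untreated, digested with Endo H (4 µl of 500 U/µl, GlycoBuffer 3, 22°C, 30 min), or given heat-inactivated Endo H (75°C, 10 min). Digests were serially diluted (top 3 µM) and titrated against 10 nM FITC-AC413(6-25) Y25P, 1 h, dark, room temperature, HEPES pH 7.4 buffer. Anisotropy corrected for intensity quenching. Duplicate samples.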

[2] = target: T3, MBP-hCTR.36-151-H6 produced in HEK293T cells (human, UniProt P30988-2 36-151, complex N-glycans at N73, N125, N130); assay: AlphaScreen or HTRF
T3 sequence (looked up): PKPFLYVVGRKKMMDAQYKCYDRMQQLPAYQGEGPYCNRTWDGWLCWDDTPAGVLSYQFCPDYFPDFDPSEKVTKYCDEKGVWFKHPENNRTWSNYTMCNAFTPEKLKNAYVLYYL

[3] = target: T3, MBP-hCTR.36-151-H6 produced in HEK293T …; assay: AlphaScreen or HTRF; remark: listed apart in the source
[4] = target: T3, MBP-hCTR.36-151-H6 produced in HEK293T …; assay: fluorescence polarisation
[5] = target: T3, MBP-hCTR.36-151-H6 produced in HEK293T …; assay: fluorescence polarisation; remark: listed apart in the source
[6] = target: T4, MBP-RAMP2-(GS)5-CTR ECD-H6 produced in E. coli (human, UniProt O60895 55-140; P30988-2 36-151); assay: fluorescence polarisation
T4 chain: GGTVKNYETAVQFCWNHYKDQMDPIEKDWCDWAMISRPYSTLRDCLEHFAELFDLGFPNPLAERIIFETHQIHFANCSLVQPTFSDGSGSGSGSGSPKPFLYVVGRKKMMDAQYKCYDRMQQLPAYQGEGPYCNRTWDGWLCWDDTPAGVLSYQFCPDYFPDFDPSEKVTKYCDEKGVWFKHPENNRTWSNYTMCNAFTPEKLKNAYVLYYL

[7] = target: T3, MBP-hCTR.36-151-H6 produced in HEK293T …; assay: fluorescence polarisation; remark: listed apart in the source
[8] = target: T3, MBP-hCTR.36-151-H6 produced in HEK293T …; assay: fluorescence polarisation; remark: listed apart in the source
[9] = target: T5, MBP-free H6-CTR ECD (residues 32-140) (human, UniProt P30988-2 32-140); assay: ITC
T5 sequence (looked up): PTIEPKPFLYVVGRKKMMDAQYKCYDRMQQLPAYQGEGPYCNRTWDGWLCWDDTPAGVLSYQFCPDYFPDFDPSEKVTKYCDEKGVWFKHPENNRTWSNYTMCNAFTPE

[10] = target: T6, MBP-CTR ECD-H6 produced in E. coli (human, UniProt P30988-2 36-151); assay: fluorescence polarisation
T6 sequence (looked up): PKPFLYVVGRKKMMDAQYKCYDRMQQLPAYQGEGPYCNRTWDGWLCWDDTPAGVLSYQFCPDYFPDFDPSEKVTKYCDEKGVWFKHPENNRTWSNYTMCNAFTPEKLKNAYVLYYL

[11] = target: T7, MBP-hCTR.36-151-H6 produced in HEK293S GnTI- cells (human, UniProt P30988-2 36-151, core N-glycans (Man5GlcNAc2) at N73, N125, N130); assay: fluorescence polarisation
T7 sequence (looked up): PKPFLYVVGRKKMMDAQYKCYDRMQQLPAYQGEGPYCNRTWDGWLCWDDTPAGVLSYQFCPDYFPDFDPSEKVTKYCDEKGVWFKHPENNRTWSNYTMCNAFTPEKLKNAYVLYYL

ANFLVRLQTYPRTNVGANTP-NH2 [AC413(6-25) Y25P, reference compound]
IC50 (MBP-CTR ECD): 708 nM

CC(C)C[C@H](NC(=O)[C@H](CCCNC(=N)N)NC(=O)[C@@H](NC(=O)[C@H](CC(C)C)NC(=O)[C@H](Cc1ccccc1)NC(=O)[C@H](CC(N)=O)NC(=O)[C@H](C)NC(=O)CCCCCNC(=S)Nc1ccc2c(c1)C(=O)OC21c2ccc(O)cc2Oc2cc(O)ccc21)C(C)C)C(=O)N[C@@H](CCC(N)=O)C(=O)N[C@H](C(=O)N[C@@H](Cc1ccc(O)cc1)C(=O)N1CCC[C@H]1C(=O)N[C@@H](CCCNC(=N)N)C(=O)N[C@H](C(=O)N[C@@H](CC(N)=O)C(=O)N[C@H](C(=O)NCC(=O)N[C@@H](C)C(=O)N[C@@H](CC(N)=O)C(=O)N[C@H](C(=O)N1CCC[C@H]1C(N)=O)[C@@H](C)O)C(C)C)[C@@H](C)O)[C@@H](C)O [FITC-AC413(6-25) Y25P] ({FITC-Ahx}-ANFLVRLQTYPRTNVGANTP-NH2)
Kd [1]: 115 nM | IC50 (MBP-CTR ECD): 47.9 nM

{FITC′-Ahx}-ANFLVRLQTYPRTNVGANTP-NH2 [FITC-Ahx (aminohexanoic acid)-AC413(6-25) Y25P]
IC50 [2]: 47.9 nM | pIC50 [3]: 7.32 | Kd [4]: 115 nM | pKD [5]: 6.94

{FITC-Ahx}-ANFLVRLQTYPRTNVGANTY-NH2 [FITC-Ahx-AC413(6-25)]
Kd [6]: 4570 nM

B1: Biotin-sCT C1A/C7A (peptide)
peptide: Biotin-ASNLSTAVLGKLSQELHKLQTYPRTNTGSGTP-NH2
SMILES: CC(C)C[C@H](NC(=O)[C@H](CCCCN)NC(=O)CNC(=O)[C@H](CC(C)C)NC(=O)[C@@H](NC(=O)[C@H](C)NC(=O)[C@@H](NC(=O)[C@H](CO)NC(=O)[C@H](CC(C)C)NC(=O)[C@H](CC(N)=O)NC(=O)[C@H](CO)NC(=O)[C@H](C)NC(=O)CCCC[C@@H]1SC[C@@H]2NC(=O)N[C@@H]21)[C@@H](C)O)C(C)C)C(=O)N[C@@H](CO)C(=O)N[C@@H](CCC(N)=O)C(=O)N[C@@H](CCC(=O)O)C(=O)N[C@@H](CC(C)C)C(=O)N[C@@H](Cc1c[nH]cn1)C(=O)N[C@@H](CCCCN)C(=O)N[C@@H](CC(C)C)C(=O)N[C@@H](CCC(N)=O)C(=O)N[C@H](C(=O)N[C@@H](Cc1ccc(O)cc1)C(=O)N1CCC[C@H]1C(=O)N[C@@H](CCCNC(=N)N)C(=O)N[C@H](C(=O)N[C@@H](CC(N)=O)C(=O)N[C@H](C(=O)NCC(=O)N[C@@H](CO)C(=O)NCC(=O)N[C@H](C(=O)N1CCC[C@H]1C(N)=O)[C@@H](C)O)[C@@H](C)O)[C@@H](C)O)[C@@H](C)O
binding result [2]: binds

ANFLVRLQTYPRTNVGANTP-NH2 [AC413(6-25) Y25P]
pIC50 [3]: 6.15 | Ki [7]: 631 nM | pKI [8]: 6.2

VLGKLSQELHKLQTYPRTNTGSGTP-NH2 [sCT(8-32)]
Kd [9]: 16000 nM | dH [9]: -24.2 kcal/mol | stoichiometry N [9]: 1.17 | Ki [10]: ~25000 nM | Ki [7]: ~3000 nM | Ki [11]: ~3000 nM

CSNLSTCVLGKLSQELHKLQTYPRTNTGSGTP-NH2 (disulfide 1-7) [sCT(1-32)]
Kd [9]: 35000 nM
